{"source": "paper PMC11995402", "about": "(ACS infectious diseases, 2025)", "key": {"MDR1-MDCK II cells": {"tested_on": "MDR1-MDCK II cells", "conditions": "MDCK-MDR1"}, "T. muris [1]": {"tested_on": "T. muris", "assay": "adult whipworm whole-worm motility inhibition assay", "type": "cell-based, Trichuris muris", "conditions": "for IC50: motility"}, "STK17A": {"target": "T1, STK17A (Homo sapiens, UniProt Q9UEE5)", "T1 sequence (Q9UEE5 1-414)": "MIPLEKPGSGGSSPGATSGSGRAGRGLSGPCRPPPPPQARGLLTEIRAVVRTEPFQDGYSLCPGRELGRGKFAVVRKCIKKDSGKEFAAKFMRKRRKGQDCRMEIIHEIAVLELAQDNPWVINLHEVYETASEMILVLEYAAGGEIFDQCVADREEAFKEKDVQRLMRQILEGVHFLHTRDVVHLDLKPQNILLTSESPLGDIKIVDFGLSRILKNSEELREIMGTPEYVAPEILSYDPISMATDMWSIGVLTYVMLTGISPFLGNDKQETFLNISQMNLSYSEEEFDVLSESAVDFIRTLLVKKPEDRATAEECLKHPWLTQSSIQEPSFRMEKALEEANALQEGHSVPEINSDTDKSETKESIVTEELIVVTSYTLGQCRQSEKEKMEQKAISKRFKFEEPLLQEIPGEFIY", "assay": "SelectScreen kinase panel, STK17A", "type": "biochemical", "conditions": "500 nM"}, "A. ceylanicum [2]": {"tested_on": "A. ceylanicum", "assay": "in vivo efficacy in A. ceylanicum-infected hamsters", "conditions": "100 mg/kg/day for three days, oral"}, "PIM-3": {"target": "PIM-3 (Homo sapiens, UniProt Q86V86)", "assay": "SelectScreen kinase panel, PIM-3", "type": "biochemical", "conditions": "500 nM"}, "AAK1": {"target": "AAK1 (Homo sapiens, UniProt Q2M2I8)", "sequence (Q2M2I8 whole entry)": "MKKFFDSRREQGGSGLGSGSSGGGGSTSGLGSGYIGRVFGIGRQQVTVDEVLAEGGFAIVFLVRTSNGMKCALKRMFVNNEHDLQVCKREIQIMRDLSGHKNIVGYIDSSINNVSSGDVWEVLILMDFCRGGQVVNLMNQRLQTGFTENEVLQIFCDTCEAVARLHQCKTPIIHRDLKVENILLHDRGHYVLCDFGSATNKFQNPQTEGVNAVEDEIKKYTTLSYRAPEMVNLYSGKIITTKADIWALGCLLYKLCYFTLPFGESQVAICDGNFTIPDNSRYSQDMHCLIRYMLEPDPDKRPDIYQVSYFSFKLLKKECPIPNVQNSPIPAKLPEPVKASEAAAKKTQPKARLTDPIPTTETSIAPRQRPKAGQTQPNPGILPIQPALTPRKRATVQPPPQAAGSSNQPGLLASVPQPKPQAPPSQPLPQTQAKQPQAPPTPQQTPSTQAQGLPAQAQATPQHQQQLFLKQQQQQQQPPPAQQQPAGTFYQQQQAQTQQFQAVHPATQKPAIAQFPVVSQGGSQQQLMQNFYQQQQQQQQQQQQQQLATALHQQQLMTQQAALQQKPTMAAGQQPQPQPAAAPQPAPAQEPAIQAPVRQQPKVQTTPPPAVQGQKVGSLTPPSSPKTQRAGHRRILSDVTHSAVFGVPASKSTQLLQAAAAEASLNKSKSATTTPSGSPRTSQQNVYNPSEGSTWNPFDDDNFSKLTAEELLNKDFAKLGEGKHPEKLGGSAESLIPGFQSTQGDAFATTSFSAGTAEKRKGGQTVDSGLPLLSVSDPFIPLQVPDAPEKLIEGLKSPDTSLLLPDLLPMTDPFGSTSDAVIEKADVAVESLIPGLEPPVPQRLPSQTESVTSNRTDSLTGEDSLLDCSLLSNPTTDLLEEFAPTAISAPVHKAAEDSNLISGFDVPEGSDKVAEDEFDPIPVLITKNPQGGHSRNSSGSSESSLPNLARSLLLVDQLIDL", "assay": "SelectScreen kinase panel, AAK1", "type": "biochemical", "conditions": "500 nM"}, "whipworms": {"tested_on": "whipworms", "assay": "whipworm motility recovery after drug removal", "type": "cell-based", "conditions": "60 μM for 24 h, motility recorded 4 and 24 h after removal", "how_it_was_run": "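Adult T. muris harvested 35 days post-inoculation from Stat6−/− mice, one worm per well in RPMI 1640 (pH 7.2) with 5% FBS, penicillin, streptomycin and amphotericin, at 37 °C and 5% CO2. Worms were exposed to test compound for 24 h, washed, and moved to fresh drug-free medium. Motility inhibition was scored relative to DMSO (0%) after exposure and again 4 and 24 h later.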"}, "HepG2 cells": {"tested_on": "HepG2 cells", "assay": "HepG2 MTT viability assay", "conditions": "read-out: HEPG2 cells CC50 μM (95% CI) 24 h; MTT viability, 24 h"}, "GSG2 (haspin)": {"target": "T2, GSG2 (haspin) (Homo sapiens, UniProt Q8TF76)", "T2 sequence (Q8TF76 1-798)": "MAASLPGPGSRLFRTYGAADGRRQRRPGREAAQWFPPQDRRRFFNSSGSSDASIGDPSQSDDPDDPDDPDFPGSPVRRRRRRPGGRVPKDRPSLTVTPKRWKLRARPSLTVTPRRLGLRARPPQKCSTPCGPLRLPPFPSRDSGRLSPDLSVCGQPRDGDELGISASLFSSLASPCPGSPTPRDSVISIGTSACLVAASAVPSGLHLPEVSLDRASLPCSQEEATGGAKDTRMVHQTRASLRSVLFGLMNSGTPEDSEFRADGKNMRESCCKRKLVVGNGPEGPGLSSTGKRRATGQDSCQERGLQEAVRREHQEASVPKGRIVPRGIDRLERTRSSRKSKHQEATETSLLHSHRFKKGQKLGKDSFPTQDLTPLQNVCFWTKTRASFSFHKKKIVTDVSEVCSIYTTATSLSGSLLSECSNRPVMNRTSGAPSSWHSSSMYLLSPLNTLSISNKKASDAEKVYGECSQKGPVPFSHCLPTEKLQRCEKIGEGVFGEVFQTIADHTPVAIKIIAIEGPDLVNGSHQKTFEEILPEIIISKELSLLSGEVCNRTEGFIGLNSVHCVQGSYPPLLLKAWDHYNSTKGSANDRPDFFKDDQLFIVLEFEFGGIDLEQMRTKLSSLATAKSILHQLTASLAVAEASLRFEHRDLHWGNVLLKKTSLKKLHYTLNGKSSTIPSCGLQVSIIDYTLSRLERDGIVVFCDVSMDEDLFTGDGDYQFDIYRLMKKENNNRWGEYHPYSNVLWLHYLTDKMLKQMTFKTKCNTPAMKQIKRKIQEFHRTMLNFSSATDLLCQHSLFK", "assay": "SelectScreen kinase panel, GSG2", "type": "biochemical", "conditions": "500 nM"}, "T. muris [3]": {"tested_on": "T. muris", "design": "species or system mice", "conditions": "mouse, in vivo, po, 100 mg/kg/day"}, "MYLK4": {"target": "T3, MYLK4 (Homo sapiens, UniProt Q86YV6)", "T3 sequence (Q86YV6 1-388)": "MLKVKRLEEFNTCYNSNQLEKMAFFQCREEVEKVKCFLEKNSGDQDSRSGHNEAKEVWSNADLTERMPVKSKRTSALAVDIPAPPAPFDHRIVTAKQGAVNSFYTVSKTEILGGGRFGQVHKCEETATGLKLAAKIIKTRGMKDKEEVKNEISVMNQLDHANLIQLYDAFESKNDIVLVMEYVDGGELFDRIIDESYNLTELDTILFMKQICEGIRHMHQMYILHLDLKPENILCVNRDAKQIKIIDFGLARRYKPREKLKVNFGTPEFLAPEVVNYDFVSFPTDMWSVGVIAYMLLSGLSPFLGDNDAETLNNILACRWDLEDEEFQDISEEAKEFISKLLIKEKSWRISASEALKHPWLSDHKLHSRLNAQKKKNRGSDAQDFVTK", "assay": "SelectScreen kinase panel, MYLK4", "type": "biochemical", "conditions": "500 nM"}, "[4]": {"assay": "kinetic solubility in simulated gastric and intestinal fluid", "type": "physicochemical"}, "A. ceylanicum [5]": {"tested_on": "A. ceylanicum", "assay": "adult hookworm whole-worm motility inhibition assay", "type": "cell-based, Ancylostoma ceylanicum", "conditions": "motility"}, "MAPK15 (ERK7)": {"target": "T4, MAPK15 (ERK7) (Homo sapiens, UniProt Q8TD08)", "T4 sequence (Q8TD08 1-544)": "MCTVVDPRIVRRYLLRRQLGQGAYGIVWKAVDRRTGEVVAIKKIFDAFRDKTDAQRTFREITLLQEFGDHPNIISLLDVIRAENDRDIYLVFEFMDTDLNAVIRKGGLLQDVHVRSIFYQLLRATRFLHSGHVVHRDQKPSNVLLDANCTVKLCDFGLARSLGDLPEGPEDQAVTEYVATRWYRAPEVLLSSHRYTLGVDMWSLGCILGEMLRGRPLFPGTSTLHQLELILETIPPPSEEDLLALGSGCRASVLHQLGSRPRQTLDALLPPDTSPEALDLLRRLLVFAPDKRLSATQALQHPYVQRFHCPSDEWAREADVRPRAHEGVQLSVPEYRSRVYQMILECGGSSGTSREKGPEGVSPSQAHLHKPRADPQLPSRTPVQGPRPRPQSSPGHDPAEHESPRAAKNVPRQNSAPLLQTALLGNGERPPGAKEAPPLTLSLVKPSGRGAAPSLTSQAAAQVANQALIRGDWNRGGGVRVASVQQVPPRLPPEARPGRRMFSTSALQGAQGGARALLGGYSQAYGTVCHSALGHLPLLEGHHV", "assay": "SelectScreen kinase panel, MAPK15", "type": "biochemical", "conditions": "500 nM"}}, "note": "Like-named read-outs stand apart in the source and are kept apart here.", "data": [{"smiles": "CN1CCCN(C(=O)c2cccc(-c3ccc(/C=C4/C(=O)Nc5ccc(Cl)cc54)o3)c2)CC1", "note": "[CX-6258]", "values": [{"measurement": "Rank Papp", "setting": "MDR1-MDCK II cells", "value": "low"}, {"measurement": "mean Papp A to B", "setting": "MDR1-MDCK II cells", "value": "0.049 10^−6 cm/s"}, {"measurement": "mean Papp B to A", "setting": "MDR1-MDCK II cells", "value": "0.0897 10^−6 cm/s"}, {"measurement": "mean solution recovery % A to B", "setting": "MDR1-MDCK II cells", "value": 5.4, "unit": "%"}, {"measurement": "mean solution recovery % B to A", "setting": "MDR1-MDCK II cells", "value": 20.2, "unit": "%"}, {"measurement": "worm motility inhibition (in words)", "setting": "T. muris [1]; adult T. muris, 30 μM (Figure 1)", "value": "excellent inhibition"}, {"measurement": "motility inhibition", "setting": "T. muris [1]; adult T. muris, 30 μM, relative to DMSO controls", "value": 100, "unit": "%"}, {"measurement": "IC50", "setting": "T. muris [1]; read-out: T. muris IC50 μM (95% CI) 24 h, 24 h", "value": 17.8, "unit": "µM"}, {"measurement": "IC50", "setting": "T. muris [1]; read-out: T. muris IC50 μM (95% CI) 48 h, 48 h", "value": 14.7, "unit": "µM"}, {"measurement": "kinase inhibition STK17A", "setting": "STK17A", "value": "over 80%"}, {"measurement": "reduction of egg number or worm burden (in words)", "setting": "A. ceylanicum [2]", "value": "did not reduce egg number or worm burden"}, {"measurement": "kinase inhibition PIM-3", "setting": "PIM-3", "value": "over 80%"}, {"measurement": "kinase inhibition AAK1", "setting": "AAK1", "value": "over 80%"}, {"measurement": "recovery of whipworm motility after removing the drug", "setting": "whipworms", "value": "no recovery in whipworm motility"}, {"measurement": "CC50", "setting": "HepG2 cells", "value": 37.5, "unit": "µM"}, {"measurement": "kinase inhibition GSG2 (haspin)", "setting": "GSG2 (haspin)", "value": "over 80%"}, {"measurement": "health, vitality and body weight of treated animals", "setting": "T. muris [3]", "value": "did not affect the visually observed health and vitality of treated animals, nor were any changes in body weight"}, {"measurement": "kinase inhibition MYLK4", "setting": "MYLK4", "value": "over 80%"}, {"measurement": "kinetic solubility μM", "setting": "[4]; SGF (pH = 1.2)", "value": 151, "unit": "µM"}, {"measurement": "kinetic solubility μg/mL", "setting": "[4]; SGF (pH = 1.2)", "value": 69.7, "unit": "µg/mL"}, {"measurement": "times more soluble in SGF than in SIF", "setting": "[4]; SGF pH 1.2 versus SIF pH 6.8", "value": "approximately 30 times"}, {"measurement": "kinetic solubility μM", "setting": "[4]; SIF (pH = 6.8)", "value": 5.05, "unit": "µM"}, {"measurement": "kinetic solubility μg/mL", "setting": "[4]; SIF (pH = 6.8)", "value": 2.33, "unit": "µg/mL"}, {"measurement": "IC50", "setting": "A. ceylanicum [5]; read-out: A. ceylanicum IC50 μM (95% CI) 24 h, 24 h", "value": 31.6, "unit": "µM"}, {"measurement": "IC50", "setting": "A. ceylanicum [5]; read-out: A. ceylanicum IC50 μM (95% CI) 48 h, 48 h", "value": 5.5, "unit": "µM"}, {"measurement": "kinase inhibition MAPK15 (ERK7)", "setting": "MAPK15 (ERK7)", "value": "over 80%"}]}]}
